Source: ChEMBL document CHEMBL1154576, “Isolation, structure determination, and biological activity of Lyngbyabellin A from the marine cyanobacterium lyngbya majuscula” (J Nat Prod, 2000)
Values after ≈ are worked out from the molar mass of the structure shown. Active and inactive are the calls of the source. The calls are words filed in the database; no cut-off is given here.

Legend:
MC-38 = experiment: Antitumor activity against mouse C38 cells at 1.2 to 1.5 mg/kg; type: functional, organism-based
How it was run: (§1)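 In vivo mice with murine colon adenocarcinoma C38 or mammary adenocarcinoma M16, dosed at sublethal levels of 1.2-1.5 mg/kg.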

A10 [1] = experiment: Induction of apoptosis in rat A10 cells assessed as apoptotic bodies at 0.01 ug/mL; type: functional, cell-based
How it was run: (§2)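 A-10 smooth muscle cells grown on glass coverslips in Basal Medium Eagle with 10% fetal calf serum, exposed to a range of concentrations or vehicle for 24 h. Microfilaments stained 45 min with 100 nM TRITC-phalloidin, chromatin stained with DAPI, and cells examined by fluorescence microscopy.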

LoVo = experiment: Cytotoxicity against human LoVo cells; type: functional, cell-based
Mus musculus = species: Mus musculus; experiment: Toxicity in mouse assessed as lethal dose; type: organism-based; conditions: in vivo
M16 = experiment: Antitumor activity against mouse M16 cells at 1.2 to 1.5 mg/kg; type: functional, organism-based; how it was run: as §1
[2] = biological target: T1, DNA topoisomerase 1 (Homo sapiens) (UniProt P11387); experiment: Inhibition of topoisomerase 1 at 10 ug/mL
T1 sequence (whole entry): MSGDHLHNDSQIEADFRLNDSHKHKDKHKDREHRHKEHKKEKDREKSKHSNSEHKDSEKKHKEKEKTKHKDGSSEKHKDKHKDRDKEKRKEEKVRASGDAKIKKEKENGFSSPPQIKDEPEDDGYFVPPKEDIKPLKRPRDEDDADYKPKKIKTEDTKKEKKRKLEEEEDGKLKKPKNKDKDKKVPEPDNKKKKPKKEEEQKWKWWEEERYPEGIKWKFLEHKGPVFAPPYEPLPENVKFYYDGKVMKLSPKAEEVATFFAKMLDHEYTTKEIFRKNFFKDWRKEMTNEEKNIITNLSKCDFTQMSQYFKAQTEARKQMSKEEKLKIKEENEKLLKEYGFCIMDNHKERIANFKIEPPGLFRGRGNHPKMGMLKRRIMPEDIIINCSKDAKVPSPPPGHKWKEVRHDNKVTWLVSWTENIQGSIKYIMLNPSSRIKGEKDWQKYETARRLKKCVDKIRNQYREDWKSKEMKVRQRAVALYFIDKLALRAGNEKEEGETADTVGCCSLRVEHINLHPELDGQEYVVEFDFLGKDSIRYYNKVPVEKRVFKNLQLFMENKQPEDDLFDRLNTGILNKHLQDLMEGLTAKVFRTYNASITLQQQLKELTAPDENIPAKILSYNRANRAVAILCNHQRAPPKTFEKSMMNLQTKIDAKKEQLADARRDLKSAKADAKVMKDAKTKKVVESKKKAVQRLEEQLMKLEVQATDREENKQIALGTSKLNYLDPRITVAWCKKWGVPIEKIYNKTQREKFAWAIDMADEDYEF

A10 [3] = experiment: Disruption of cytoskeleton in rat A10 cells assessed as neuron-like gross cellular morphology; type: functional, cell-based; how it was run: as §2
KB = experiment: Cytotoxicity against human KB cells; type: functional, cell-based
A10 [4] = experiment: Disruption of cytoskeleton in rat A10 cells assessed as cells with two nuclei; type: functional, cell-based; how it was run: as §2
[5] = biological target: T1, DNA topoisomerase 1 (Homo sapiens); experiment: Inhibition of topoisomerase 1 at 5 ug/mL
A10 [6] = experiment: Disruption of microtubules in rat A10 cells; type: functional, cell-based
A10 [7] = experiment: Disruption of cellular microfilament network in rat A10 cells at 0.01 to 5.0 ug/mL; type: functional, cell-based; how it was run: as §2

CC[C@H](C)[C@@H]1NC(=O)CNC(=O)c2csc(n2)[C@H](C(C)(C)O)OC(=O)C(C)(C)[C@H](CCCC(C)(Cl)Cl)OC(=O)c2csc1n2 [LYNGBYABELLIN A]
Activity (MC-38): inactive
Activity (A10 [1]): Active
IC50 (LoVo): 0.5 µg/mL (≈ 0.723 µM)
Activity (Mus musculus): 2.4 mg/kg
Activity (M16): inactive
Activity [2]: inactive
Activity (A10 [3]): Active
IC50 (KB): 0.03 µg/mL (≈ 0.0434 µM)
Activity (A10 [4]): Active
Activity [5]: inactive
Activity (A10 [6]): inactive
Activity (A10 [7]): Active
